According to ChEMBL document CHEMBL3407339, “A novel series of thiazolyl-pyrazoline derivatives: synthesis and evaluation of antifungal activity, cytotoxicity and genotoxicity” (Eur J Med Chem, 2015):
≈ marks a conversion by molar mass, not a printed value.

Tested on: Nakaseomyces glabratus
Assay: Antifungal activity against Candida glabrata clinical isolate after 48 hrs by broth microdilution assay
Assay type: functional
Settings: not given
Summary of the method: (§1)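 Broth microdilution of DMSO stocks serially diluted in sterile water (4 to 0.0039 mg/mL). Yeasts grown on SDA at 37 °C for 24 h, suspended in double-strength PDB at 10⁵ spores/mL. Incubated at 37 °C for 48 h, then sprayed with 0.5% aqueous TTC. MIC = lowest concentration inhibiting visible growth. Ketoconazole reference.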

Row | Compound | MIC [µg/mL]
1 | Cc1ccc(C2=NN(c3nc(-c4ccc(C(F)(F)F)cc4)cs3)C(c3ccc(F)cc3)C2)s1 (stereo not drawn) | 250 (≈ 513 µM)
2 | Cc1ccc(-c2csc(N3N=C(c4ccc(Cl)s4)CC3c3ccc(F)cc3)n2)cc1 (stereo not drawn) | 125 (≈ 275 µM)
3 | Fc1ccc(-c2csc(N3N=C(c4ccc(Cl)s4)CC3c3ccc(F)cc3)n2)cc1 (stereo not drawn) | 250 (≈ 546 µM)
4 | Cc1ccc(C2=NN(c3nc(-c4ccc([N+](=O)[O-])cc4)cs3)C(c3ccc(F)cc3)C2)s1 (stereo not drawn) | 125 (≈ 269 µM)

Tested on: Candida albicans
Assay: Antifungal activity against Candida albicans ATCC 90028 after 48 hrs by broth microdilution assay
Assay type: functional
Settings: ATCC 90028, 48 h
Summary of the method: as §1

Row | Compound | MIC [µg/mL]
5 | Cc1ccc(C2=NN(c3nc(-c4ccc(C(F)(F)F)cc4)cs3)C(c3ccc(F)cc3)C2)s1 (stereo not drawn) | 250 (≈ 513 µM)
6 | Cc1ccc(-c2csc(N3N=C(c4ccc(Cl)s4)CC3c3ccc(F)cc3)n2)cc1 (stereo not drawn) | 250 (≈ 551 µM)
7 | Fc1ccc(-c2csc(N3N=C(c4ccc(Cl)s4)CC3c3ccc(F)cc3)n2)cc1 (stereo not drawn) | 250 (≈ 546 µM)
8 | Cc1ccc(C2=NN(c3nc(-c4ccc([N+](=O)[O-])cc4)cs3)C(c3ccc(F)cc3)C2)s1 (stereo not drawn) | 250 (≈ 538 µM)

Tested on: Candida tropicalis
Assay: Antifungal activity against Candida tropicalis NRLL Y 12968 after 48 hrs by broth microdilution assay
Assay type: functional
Settings: NRLL Y 12968, 48 h
Summary of the method: as §1

Row | Compound | MIC [µg/mL]
9 | Cc1ccc(C2=NN(c3nc(-c4ccc(C(F)(F)F)cc4)cs3)C(c3ccc(F)cc3)C2)s1 (stereo not drawn) | 250 (≈ 513 µM)
10 | Cc1ccc(-c2csc(N3N=C(c4ccc(Cl)s4)CC3c3ccc(F)cc3)n2)cc1 (stereo not drawn) | 250 (≈ 551 µM)
11 | Fc1ccc(-c2csc(N3N=C(c4ccc(Cl)s4)CC3c3ccc(F)cc3)n2)cc1 (stereo not drawn) | 250 (≈ 546 µM)
12 | Cc1ccc(C2=NN(c3nc(-c4ccc([N+](=O)[O-])cc4)cs3)C(c3ccc(F)cc3)C2)s1 (stereo not drawn) | 250 (≈ 538 µM)

Tested on: Pichia kudriavzevii
Assay: Antifungal activity against Candida krusei NRLL Y 7179 after 48 hrs by broth microdilution assay
Assay type: functional
Settings: NRLL Y 7179, 48 h
Summary of the method: as §1

Row | Compound | MIC [µg/mL]
13 | Cc1ccc(C2=NN(c3nc(-c4ccc(C(F)(F)F)cc4)cs3)C(c3ccc(F)cc3)C2)s1 (stereo not drawn) | 250 (≈ 513 µM)
14 | Cc1ccc(-c2csc(N3N=C(c4ccc(Cl)s4)CC3c3ccc(F)cc3)n2)cc1 (stereo not drawn) | 250 (≈ 551 µM)
15 | Fc1ccc(-c2csc(N3N=C(c4ccc(Cl)s4)CC3c3ccc(F)cc3)n2)cc1 (stereo not drawn) | 250 (≈ 546 µM)
16 | Cc1ccc(C2=NN(c3nc(-c4ccc([N+](=O)[O-])cc4)cs3)C(c3ccc(F)cc3)C2)s1 (stereo not drawn) | 250 (≈ 538 µM)

Tested on: [Candida] zeylanoides
Assay: Antifungal activity against Candida zeylanoides NRLL Y 1774 after 48 hrs by broth microdilution assay
Assay type: functional
Settings: Dujonia zeylanoides, NRLL Y 1774, 48 h
Summary of the method: as §1

Row | Compound | MIC [µg/mL]
17 | Cc1ccc(C2=NN(c3nc(-c4ccc(C(F)(F)F)cc4)cs3)C(c3ccc(F)cc3)C2)s1 (stereo not drawn) | 250 (≈ 513 µM)
18 | Cc1ccc(-c2csc(N3N=C(c4ccc(Cl)s4)CC3c3ccc(F)cc3)n2)cc1 (stereo not drawn) | 250 (≈ 551 µM)
19 | Fc1ccc(-c2csc(N3N=C(c4ccc(Cl)s4)CC3c3ccc(F)cc3)n2)cc1 (stereo not drawn) | 250 (≈ 546 µM)
20 | Cc1ccc(C2=NN(c3nc(-c4ccc([N+](=O)[O-])cc4)cs3)C(c3ccc(F)cc3)C2)s1 (stereo not drawn) | 250 (≈ 538 µM)

Tested on: Candida parapsilosis
Assay: Antifungal activity against Candida parapsilosis NRLL Y 12696 after 48 hrs by broth microdilution assay
Assay type: functional
Settings: Lodderomyces parapsilosis, NRLL Y 12696, 48 h
Summary of the method: as §1

Row | Compound | MIC [µg/mL]
21 | Cc1ccc(C2=NN(c3nc(-c4ccc(C(F)(F)F)cc4)cs3)C(c3ccc(F)cc3)C2)s1 (stereo not drawn) | 250 (≈ 513 µM)
22 | Cc1ccc(-c2csc(N3N=C(c4ccc(Cl)s4)CC3c3ccc(F)cc3)n2)cc1 (stereo not drawn) | 250 (≈ 551 µM)
23 | Fc1ccc(-c2csc(N3N=C(c4ccc(Cl)s4)CC3c3ccc(F)cc3)n2)cc1 (stereo not drawn) | 250 (≈ 546 µM)
24 | Cc1ccc(C2=NN(c3nc(-c4ccc([N+](=O)[O-])cc4)cs3)C(c3ccc(F)cc3)C2)s1 (stereo not drawn) | 250 (≈ 538 µM)

Tested on: Aspergillus flavus
Assay: Antifungal activity against Aspergillus flavus NRRL 980 after 72 hrs by broth microdilution assay
Assay type: functional
Settings: NRRL 980, 72 h
Summary of the method: (§2)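 Compounds dissolved in DMSO, diluted in sterile distilled water from 4 to 0.0039 mg/mL. Molds grown on PDA at 25 °C for 5 days, suspended in double-strength PDB at 10⁵ spores/mL. Incubated at 25 °C for 72 h; mycelial growth read under stereo microscope. MIC = lowest concentration inhibiting visible growth. Ketoconazole reference.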

Row | Compound | MIC [µg/mL]
25 | Cc1ccc(C2=NN(c3nc(-c4ccc(C(F)(F)F)cc4)cs3)C(c3ccc(F)cc3)C2)s1 (stereo not drawn) | 250 (≈ 513 µM)
26 | Cc1ccc(-c2csc(N3N=C(c4ccc(Cl)s4)CC3c3ccc(F)cc3)n2)cc1 (stereo not drawn) | 250 (≈ 551 µM)
27 | Fc1ccc(-c2csc(N3N=C(c4ccc(Cl)s4)CC3c3ccc(F)cc3)n2)cc1 (stereo not drawn) | 125 (≈ 273 µM)
28 | Cc1ccc(C2=NN(c3nc(-c4ccc([N+](=O)[O-])cc4)cs3)C(c3ccc(F)cc3)C2)s1 (stereo not drawn) | 250 (≈ 538 µM)

Tested on: Aspergillus niger
Assay: Antifungal activity against Aspergillus niger ATCC 1094 after 72 hrs by broth microdilution assay
Assay type: functional
Settings: ATCC 1094, 72 h
Summary of the method: as §2

Row | Compound | MIC [µg/mL]
29 | Cc1ccc(C2=NN(c3nc(-c4ccc(C(F)(F)F)cc4)cs3)C(c3ccc(F)cc3)C2)s1 (stereo not drawn) | 250 (≈ 513 µM)
30 | Cc1ccc(-c2csc(N3N=C(c4ccc(Cl)s4)CC3c3ccc(F)cc3)n2)cc1 (stereo not drawn) | 250 (≈ 551 µM)
31 | Fc1ccc(-c2csc(N3N=C(c4ccc(Cl)s4)CC3c3ccc(F)cc3)n2)cc1 (stereo not drawn) | 250 (≈ 546 µM)
32 | Cc1ccc(C2=NN(c3nc(-c4ccc([N+](=O)[O-])cc4)cs3)C(c3ccc(F)cc3)C2)s1 (stereo not drawn) | 250 (≈ 538 µM)

Tested on: Aspergillus parasiticus
Assay: Antifungal activity against Aspergillus parasiticus NRRL 465 after 72 hrs by broth microdilution assay
Assay type: functional
Settings: NRRL 465, 72 h
Summary of the method: as §2

Row | Compound | MIC [µg/mL]
33 | Cc1ccc(C2=NN(c3nc(-c4ccc(C(F)(F)F)cc4)cs3)C(c3ccc(F)cc3)C2)s1 (stereo not drawn) | 250 (≈ 513 µM)
34 | Cc1ccc(-c2csc(N3N=C(c4ccc(Cl)s4)CC3c3ccc(F)cc3)n2)cc1 (stereo not drawn) | 250 (≈ 551 µM)
35 | Fc1ccc(-c2csc(N3N=C(c4ccc(Cl)s4)CC3c3ccc(F)cc3)n2)cc1 (stereo not drawn) | 250 (≈ 546 µM)
36 | Cc1ccc(C2=NN(c3nc(-c4ccc([N+](=O)[O-])cc4)cs3)C(c3ccc(F)cc3)C2)s1 (stereo not drawn) | 250 (≈ 538 µM)

Tested on: Fusarium solani
Assay: Antifungal activity against Fusarium solani NRRL 13414 after 72 hrs by broth microdilution assay
Assay type: functional
Settings: NRRL 13414, 72 h
Summary of the method: as §2

Row | Compound | MIC [µg/mL]
37 | Cc1ccc(C2=NN(c3nc(-c4ccc(C(F)(F)F)cc4)cs3)C(c3ccc(F)cc3)C2)s1 (stereo not drawn) | 250 (≈ 513 µM)
38 | Cc1ccc(-c2csc(N3N=C(c4ccc(Cl)s4)CC3c3ccc(F)cc3)n2)cc1 (stereo not drawn) | 250 (≈ 551 µM)
39 | Fc1ccc(-c2csc(N3N=C(c4ccc(Cl)s4)CC3c3ccc(F)cc3)n2)cc1 (stereo not drawn) | 250 (≈ 546 µM)
40 | Cc1ccc(C2=NN(c3nc(-c4ccc([N+](=O)[O-])cc4)cs3)C(c3ccc(F)cc3)C2)s1 (stereo not drawn) | 250 (≈ 538 µM)

Tested on: A549
Assay: Antiproliferative activity against human A549 cells after 24 hrs by XTT assay
Assay type: functional, cell-based
Settings: A549, 24 h
Summary of the method: (§3)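 A549 cells in RPMI and NIH/3T3 cells in DMEM, each with fetal calf serum, antibiotics and 7.5% NaHCO₃, at 37 °C, 5% CO₂. Seeded at 20,000 cells/well, 24 h, then compounds added in medium at 500–3.9 doses (final DMSO <0.1%) for 24 h. XTT read after 3 h at 480 nm (ref 680 nm). IC₅₀ by non-linear regression; triplicates; cisplatin control.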

Row | Compound | IC50 [µg/mL]
41 | Cc1ccc(C2=NN(c3nc(-c4ccc(C(F)(F)F)cc4)cs3)C(c3ccc(F)cc3)C2)s1 (stereo not drawn) | > 500
42 | Cc1ccc(-c2csc(N3N=C(c4ccc(Cl)s4)CC3c3ccc(F)cc3)n2)cc1 (stereo not drawn) | > 500
43 | Fc1ccc(-c2csc(N3N=C(c4ccc(Cl)s4)CC3c3ccc(F)cc3)n2)cc1 (stereo not drawn) | > 500
44 | Cc1ccc(C2=NN(c3nc(-c4ccc([N+](=O)[O-])cc4)cs3)C(c3ccc(F)cc3)C2)s1 (stereo not drawn) | 16.7 (≈ 35.9 µM)

Tested on: not listed separately
Assay: Cytotoxicity against mouse NIH/3T3 cells after 24 hrs by XTT assay
Assay type: cell-based
Settings: NIH3T3, 24 h
Summary of the method: as §3

Row | Compound | IC50 [µg/mL]
45 | Cc1ccc(C2=NN(c3nc(-c4ccc(C(F)(F)F)cc4)cs3)C(c3ccc(F)cc3)C2)s1 (stereo not drawn) | > 500
46 | Cc1ccc(-c2csc(N3N=C(c4ccc(Cl)s4)CC3c3ccc(F)cc3)n2)cc1 (stereo not drawn) | > 500
47 | Fc1ccc(-c2csc(N3N=C(c4ccc(Cl)s4)CC3c3ccc(F)cc3)n2)cc1 (stereo not drawn) | > 500
48 | Cc1ccc(C2=NN(c3nc(-c4ccc([N+](=O)[O-])cc4)cs3)C(c3ccc(F)cc3)C2)s1 (stereo not drawn) | 15.6 (≈ 33.6 µM)
